# Experimental data of several laboratories.
# Each line is one published result; the experiments were not run side by side.
# Target: Tyrosine-protein kinase Lck (LCK, Homo sapiens, UniProt P06239)
Structure (SMILES),observed,technique,tested at,remaining binding [%]
O=C(c1ccc(Nc2ncc(Cl)c(-c3cc4ccccc4s3)n2)cc1)N1CCC(N2CCCC2)CC1,binding,competition with immobilised ligand,1 µM,21
CCN1CCN(Cc2ccc(C(=O)Nc3ccc(C)c(Oc4ccc5c(c4)CC(=O)N5)c3)cc2C(F)(F)F)CC1,binding,competition with immobilised ligand,1 µM,22
FC(F)(F)Oc1cccc(-c2cnc3ccc(-c4ccncc4)nn23)c1,cell-free assay,competition with immobilised ligand,5 µM,35
CNC(=O)[C@@H]1CC[C@@H](n2c(-c3ccc4cnccc4c3)nc3ccc(C(=O)NCc4cccc(C(N)=O)c4)cc32)C1,binding,competition with immobilised ligand,1 µM,94
C[C@H]1CCN(c2nccc(-c3cnn4ncccc34)n2)C1,binding,,1 µM,98
Nc1ncc2c(n1)-c1c([nH]c3ccc(C#CC4CC4)cc13)CCCC2,binding,competition with immobilised ligand,1 µM,100
O=C(Nc1c[nH]nc1C(=O)NC1CCNCC1)c1cc(F)cc(F)c1,binding,competition with immobilised ligand,1 µM,100
O=C(NCCCN1CCOCC1)c1ccc(Nc2ncc(Cl)c(-c3ccc(Cl)s3)n2)cc1,binding,competition with immobilised ligand,1 µM,100
COc1ccc2c(c1)O[C@@H](c1ccc(OC)c(OC)c1)C[C@H]2NC(=O)C1(c2ccc3c(c2)OC(F)(F)O3)CC1,cell-free assay,competition with immobilised ligand,1 µM,100
Cc1cnc(Nc2ccc(C(=O)N3CCC(N4CCCC4)CC3)cc2)nc1-c1cc2ccccc2s1,binding,competition with immobilised ligand,1 µM,2.7
CCCOc1ccc([C@@H]2[C@@H](C(=O)O)[C@H](c3ccc4c(c3)OCO4)CN2CC(=O)Nc2c(CC)cccc2CC)cc1,cell-free assay,competition with immobilised ligand,1 µM,100
c1cncc(-c2cccc(Nc3nccc(NC4CCCCC4)n3)c2)c1,binding,competition with immobilised ligand,10 µM,6.6
COc1ccc2cc(OCC3(C(=O)O)CN(C(=O)c4ccc(F)cc4)C3)ccc2c1,cell-free assay,competition with immobilised ligand,1 µM,80
c1cnn2ncc(-c3ccnc(N4CCC45COC5)n3)c2c1,binding,,1 µM,99
CC1=C(C#N)[C@@H](c2ccc3[nH]nc(C)c3c2)C(C#N)=C(c2ccc(Cl)cc2)N1,cell-free assay,competition with immobilised ligand,1 µM,100
COc1ccnn2ncc(-c3ccnc(N(C)C)n3)c12,binding,,1 µM,94
